# Hits are enriched below; roughly 1.9% of the tested compounds scored in any of these assays.
# Neddylation inh = blocks human cullin neddylation. 360,000 tested, 0.58% active. TR-FRET cullin neddylation, biochemical. inhibition, % at 25 µM. P61081+Q13564; in the data active means inhibition above about 36%
# UBC13 polyUb = human UBC13 polyubiquitination inhibition; P61088; UBC13 polyubiquitin chain formation, TR-FRET; inhibition, % at 20 µM; 330,000 tested, 0.47% active; AID 485273; in the data active means inhibition above about 45%, passing the limit was not always enough; inconclusive means no clear call, values can overlap the other calls
# SR-BI uptake up = enhances SR-BI lipid uptake from DiI-HDL | CHO ldlA[mSR-BI] cells, DiI-HDL uptake fluorescence, 3 h; 100 = double the neutral-control signal | activation, % at 12.5 µM | 320,000 tested, 0.096% active | AID 504775;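 active means mean replicate activation of at least 60% and every replicate at or above 60%; inconclusive means mean or all-replicate condition met, but not both; inactive means mean below 60% and not all replicates reaching 60%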;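 further: 0% = median plate neutral-control signal and 100% = twice that signal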
#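 Assay system: LDL receptor-deficient CHO ldlA cells overexpressing murine SR-BI / Medium: BSA-supplemented, HEPES-buffered Ham's F12, pH 7.4 / Probe or stimulus: DiI-labelled HDL at 10 µg/mL final / Timing: compound with DiI-HDL co-incubation, 3 h at 37 °C / Technique: bottom-read cell fluorescence after medium removal, ex 550/em 595 nm / Measure: HDL uptake via cellular fluorescence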
# SR-BI DiI inh = mouse SR-BI HDL lipid transfer inhibition | 320,000 tested, 0.96% active | Q61009 | AID 488896 | inhibition, % at 12.5 µM | ldlA[mSR-BI] CHO cells, DiI-HDL uptake fluorescence, 3 h;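 active means mean replicate inhibition of at least 70% and a set share of replicates each scoring 70 or more; inconclusive means meets just one of the two criteria; inactive means fails both criteria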;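 further: 0% = median of neutral control wells and 100% = median of positive control wells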
# Target sequence (Q61009 whole entry, looked up): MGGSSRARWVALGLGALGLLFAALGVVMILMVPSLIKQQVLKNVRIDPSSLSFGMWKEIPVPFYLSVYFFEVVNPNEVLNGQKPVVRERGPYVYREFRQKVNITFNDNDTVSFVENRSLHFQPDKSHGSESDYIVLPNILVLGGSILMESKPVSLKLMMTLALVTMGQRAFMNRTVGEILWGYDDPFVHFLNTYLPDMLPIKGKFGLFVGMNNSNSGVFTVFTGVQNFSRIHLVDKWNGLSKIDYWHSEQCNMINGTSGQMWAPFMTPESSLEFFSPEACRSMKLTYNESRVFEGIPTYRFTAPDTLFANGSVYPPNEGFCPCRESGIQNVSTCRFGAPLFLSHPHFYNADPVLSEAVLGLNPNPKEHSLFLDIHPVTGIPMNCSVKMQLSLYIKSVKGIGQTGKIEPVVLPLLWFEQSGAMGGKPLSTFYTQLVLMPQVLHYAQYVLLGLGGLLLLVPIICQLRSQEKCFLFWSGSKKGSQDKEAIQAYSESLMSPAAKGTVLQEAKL
# Casp3 counter = counter-screen for UBC13 inhibitors: human caspase-3 inhibition | shares compounds with UBC13 polyUb | Recombinant caspase-3, Caspase-Glo 3/7 luminescence, 60 min | inhibition, % at 20 µM | 1,400 tested, 4% active | AID 488856;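 active means mean inhibition across replicates above about 26%, limit read from the data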;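 further: plate controls were DMSO with caspase-3 for no effect and DMSO wells lacking enzyme for full effect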
# UBC13 conf = confirmation of human UBC13 polyubiquitin inhibitors; shares compounds with UBC13 polyUb; UBC13 polyubiquitination, TR-FRET, biochemical; inhibition, % at 10 µM; 1,400 tested, 68% active; in the data active means inhibition above about 45%; inconclusive means no clear call, values can overlap the other calls
# * hit, by the source's call; ? = inconclusive; / = no result given.
SMILES,Neddylation inh,UBC13 polyUb,SR-BI uptake up,SR-BI DiI inh,Casp3 counter,UBC13 conf
C/C(=N\Nc1nc(C)cc(-c2ccccc2)n1)c1ccc(O)cc1,8,2,-54,54,/,/
CCOc1ccccc1N1CC(C(=O)NCCC2=CCCCC2)CC1=O (stereo not given),10,/,-63,63,/,/
COc1cccc(NC(=O)c2cnc(SCC(=O)NCc3ccc4c(c3)OCO4)n(C)c2=O)c1,3,56*,-39,39,98*,50*
O=C(c1ccccc1O)N1N=C(C(F)(F)F)CC1(O)c1ccc([N+](=O)[O-])cc1 (stereo not given),-30,-7,-71,71*,/,/
O=C(N/N=C/c1ccccc1)c1ccc(NC(=O)c2ccc(F)cc2)cc1,9,4,/,/,/,/
COc1cccc(/C=C2/Sc3ccc(C(=O)NCCN4CCCCCC4)cc3NC2=O)c1,19,66*,-30,30,1,92*
COc1ccc(CNC(=O)CN(C(=O)CCC(=O)Nc2nccs2)c2ccc(C)cc2)cc1,4,-4,19,-19,/,/
CC1(C)Cc2c(sc(NC(=O)C(=O)NCCCN3CCOCC3)c2C(N)=O)CO1,-1,83*,26,-26,0,106*
C#CCOCCOCCOCCNc1nc(N2CCN(C(=O)C(Cc3ccc(O)cc3)n3cc(C(N)CC(C)C)nn3)CC2)nc(N2CCN(C(=O)C(Cc3cc4ccccc4[nH]3)n3cc(C(N)Cc4ccc(O)cc4)nn3)CC2)n1 (stereo not given),/,78*,/,/,-1,59*
CC(=O)c1ccc(N2CCN(C(=O)/C=C/c3ccc(S(=O)(=O)N4CCOCC4)cc3)CC2)cc1,-18,-3,-38,38,/,/
CCCCNc1c(-c2ccc(OC)c(SC3CCCCC3)c2)nc2cnccn12,31,13,-27,27,/,/
COc1ccccc1N1CCN(C2CCCN(C(=O)CN3CCCCC3=O)C2)CC1 (stereo not given),12,-2,46,-46,/,/
COc1ccc(C(=O)OCC(=O)NC2CCCCCC2)cc1OC,-2,66*,2,-2,1,5
CCOC(=O)c1sc2nc(C3CC3)cc(-c3ccc(OC)cc3)c2c1N,/,48*,0,0,-3,?
CCOC(=O)C1=C(C)N=C2SCCC(=O)N2C1c1cccs1 (stereo not given),-2,1,9,-9,/,/
COc1cccc(Nc2nc(-c3cccs3)nc3ccccc23)c1,/,21,-69,69,/,/
Cc1cccc(CSCCNC(=S)Nc2ccccc2)c1,-1,48*,-3,3,6,10
O=[N+]([O-])c1cccc(/C=N/Nc2nc(N3CCOCC3)nc(N3CCOCC3)n2)c1,-19,4,-22,22,/,/
N#Cc1c(-c2ccco2)cc(-c2ccccc2)[nH]c1=O,/,8,/,/,/,/
CN1CCC(N(C)C(=O)/C=C/c2cn(-c3ccccc3)nc2-c2cccs2)CC1,/,46*,6,-6,0,44
CC[C@@H]1C/C=C\Cc2ccccc2[C@H](C(=O)C[C@@H](O)CC(C)=O)OC1=O,-14,-9,-23,23,/,/
Cc1ccc2nc(-c3cccc(S(=O)(=O)N(C)C)c3)cn2c1,28,3,/,/,/,/
CCc1ccc(N=c2c([N+](=O)[O-])nn(-c3ccccc3)n2O)cc1,-36,-27,-15,15,/,/
COc1cccc(NC(=O)CSc2nc3ccccc3c(=O)n2CCCC(=O)NCCCN2CCOCC2)c1,-7,61*,24,-24,-3,79*
CCCCc1ccc(/C=C(\C#N)C(N)=S)s1,-4,53*,-18,18,1,59*
SMILES,Neddylation inh,UBC13 polyUb,SR-BI uptake up,SR-BI DiI inh,Casp3 counter,UBC13 conf
Cc1ccc(CN2CCSc3ccc(C(=O)NC4CCN(Cc5ccccc5)CC4)cc32)cc1,-86,62*,-70,70,2,?
COc1ccc(NC(=O)CSc2nc3c(sc4ccccc43)c(=O)n2CCCN2CCCC2)cc1,-41,50*,13,-13,-2,54*
COc1cccc(NC(=O)CCCNC(=O)Cn2cnc3sc(C)c(C)c3c2=O)c1,7,-2,-18,18,/,/
COc1cc(/C=N/N=C(N)N)ccc1OCc1ccc(Cl)cc1,-12,91*,10,-10,-3,112*
COc1ccccc1-c1oc2ccccc2c1C#CC1(N)CCCCC1,/,70*,-2,2,-3,70*
CCCCN(C)CCNC(=O)c1cc2c(-c3cccc(OC)c3)nn(C)c2s1,/,46*,-10,10,1,45
Cc1cccc(/C=C2/Sc3ccc(C(=O)NCCN4CCCC4)cc3NC2=O)c1,19,60*,-21,21,3,94*
CCOC(=O)N1CCN(C(=O)c2ccc3c(c2)N(Cc2ccccc2)CCS3)CC1,26,46*,-34,34,-2,44
CC(C)Cn1cc(C(=O)NCCCN2CCC(C)CC2)c2c3ccccc3n(C)c2c1=O,26,76*,/,/,-4,50*
COc1cc(C(CCN2CCCC2)c2c(OC)cc(OC)c3c(-c4ccccc4)cc(=O)oc23)cc(OC)c1OC (stereo not given),-11,46*,12,-12,1,40
CN1CCN(CCCN2c3ccccc3Sc3ccc(Cl)cc32)CC1,-20,97*,-31,31,1,99*
CCOC(=O)c1c(NC(=O)C(=O)N/N=C/c2ccccc2OC)sc2c1CCCCC2,/,-8,-52,52,/,/
CC(C)(C)OC(=O)[C@H](Cc1ccccc1)NC(=O)c1nc[nH]c1C(=O)N[C@@H](CCCCN)C(=O)OC(C)(C)C,-1,73*,21,-21,-4,76*
O=C(NNC(=O)c1nn(-c2ccc(F)cc2)ccc1=O)c1ccccc1Cl,-25,81*,4,-4,-4,91*
O=C1Cc2ccccc2Sc2ccc(O)cc21,20,51*,9,-9,-1,42
COc1ccc(CCN(C)C(=O)c2ccc(COc3ccccc3)o2)cc1OC,7,46*,-21,21,-3,82*
COC(=O)c1cc(NC(=O)c2cc(-c3ccc(Cl)cc3)oc2C(F)(F)F)ccc1N1CCOCC1,19,8,-68,68,/,/
COc1cccc(-c2nn(C)c3sc(C(=O)NCCCN(C)Cc4ccccc4)cc23)c1,/,53*,-49,49,-3,59*
CCOc1ccccc1NC(=O)c1ccc2c(=O)n3c(nc2c1)CCCCC3,8,1,-49,49,/,/
Cc1noc(NS(=O)(=O)c2ccc(NS(=O)(=O)c3ccc(Cl)cc3)cc2)c1C,39,10,8,-8,/,/
O=S(=O)(c1ccccc1)C(Br)S(=O)(=O)c1ccccc1,-10,/,/,/,/,/

# Source: PubChem BioAssay
